Measured values published in ChEMBL document CHEMBL1122917, “Vinblastin-23-oyl amino acid derivatives: chemistry, physicochemical data, toxicity, and antitumor activities against P388 and L1210 leukemias” (J Med Chem, 1985).

Experiments:
Format in all cases: functional
Mus musculus [1] = assay: Number of survivors of DBA2 mice on 30th day after inoculation with L1210 leukemia cell line intravenously at a dose of 2 mg/kg/day; 0/10; conditions: route intravenous
Mus musculus [2] = assay: Number of survivors on 60th day at dose 1 mg/kg/day in 10 mice implanted with P388 leukemia cell line; 0/10
Mus musculus [3] = assay: Number of survivors on 30th day at dose 4 mg/kg/day in 10 mice implanted with P388 leukemia cell line;5/10
Mus musculus [4] = assay: Number of survivors on 30th day at dose 11 mg/kg/day in 10 mice implanted with P388 leukemia cell line; 0/10
Mus musculus [5] = assay: Percent increase in life span of DBA2 mice after inoculation with L1210 leukemia intravenously at a dose of 70 mg/kg per day; conditions: route intravenous
Method in brief: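 Female DBA2 mice inoculated iv on day 0 with 10^4 L1210 cells; drugs given iv as sulfate salts in physiological saline, mostly once on day 1. %ILS from all deaths and survivors as (T/C × 100) − 100; survivors scored on days 30 and 60.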

Mus musculus [6] = assay: Percent increase in life span at dose 70 mg/kg/day in 10 mice implanted with P388 leukemia cell line
Method in brief: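 Female DBA2 mice inoculated iv on day 0 with 10^4 P388 cells; single iv treatment on day 1 with drug as sulfate salt in physiological saline. Survival followed; %ILS from all deaths and survivors as (T/C × 100) − 100, maximal MST 30 days; survivors counted on days 30 and 60. Most experiments confirmed three times.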

Mus musculus [7] = assay: Number of survivors of DBA2 mice on 30th day after inoculation with L1210 leukemia cell line intravenously at a dose of 45 mg/kg/day; 0/10; conditions: route intravenous
Mus musculus [8] = assay: Number of survivors on 60th day at dose 40 mg/kg/day in 10 mice implanted with P388 leukemia cell line; 4/10
Mus musculus [9] = assay: Number of survivors on 30th day at dose 20 mg/kg/day in 10 mice implanted with P388 leukemia cell line; 0/10
Mus musculus [10] = assay: Number of survivors on 60th day at dose 60 mg/kg/day in 10 mice implanted with P388 leukemia cell line; 3/10
Mus musculus [11] = assay: Number of survivors on 60th day at dose 65 mg/kg/day in 10 mice implanted with P388 leukemia cell line for 1st scheduled day; 1/10
Mus musculus [12] = assay: Percent increase in life span at dose 2 mg/kg/day in 7 mice implanted with P388 leukemia cell line for 1,8,15 scheduled days
Mus musculus [13] = assay: Number of survivors on 30th day at dose 3 mg/kg/day in 10 mice implanted with P388 leukemia cell line; 0/10
Mus musculus [14] = assay: Number of survivors on 30th day at dose 3 mg/kg/day in 10 mice implanted with P388 leukemia cell line; 0/9
Mus musculus [15] = assay: Number of survivors on 30th day at dose 7 mg/kg/day in 10 mice implanted with P388 leukemia cell line; 0/10

In the case of `CC[C@]1(O)C[C@H]2CN(CCc3c([nH]c4ccccc34)[C@@](C(=O)OC)(c3cc4c(cc3OC)N(C=O)[C@H]3[C@@](O)(C(=O)OC)[C@H](OC(C)=O)[C@]5(CC)C=CCN6CC[C@]43[C@@H]65)C2)C1` [VINCRISTINE], the Survivors (Mus musculus [1]) is reported as 0 and the Survivors (Mus musculus [2]) is reported as 0.

`CC[C@]1(O)C[C@@H]2CN(CCc3c([nH]c4ccccc34)[C@@](C(=O)OC)(c3cc4c(cc3OC)N(C)[C@H]3[C@@](O)(C(=O)OC)[C@H](OC(C)=O)[C@]5(CC)C=CCN6CC[C@]43[C@@H]65)C2)C1` [VINBLASTINE] gave a Survivors (Mus musculus [3]) of 5 and a Survivors (Mus musculus [4]) of 0.

In the case of `CCOC(=O)[C@H](Cc1c[nH]c2ccccc12)NC(=O)[C@@]1(O)[C@H](O)[C@]2(CC)C=CCN3CC[C@@]4(c5cc([C@@]6(C(=O)OC)C[C@H]7C[N@](CCc8c6[nH]c6ccccc86)C[C@](O)(CC)C7)c(OC)cc5N(C)[C@@]14C)[C@@H]32`, the ILS at 70 mg/kg/day (Mus musculus [5]) is reported as 61.8%, the ILS at 70 mg/kg/day (Mus musculus [6]) is reported as 160% and the Survivors (Mus musculus [7]) is reported as 0. The Survivors (Mus musculus [8]) was 4, the Survivors (Mus musculus [9]) was 0 and the Survivors (Mus musculus [10]) was 3. It also gave a Survivors (Mus musculus [11]) of 1.

`CC[C@]1(O)C[C@@H]2CN(CCc3c([nH]c4ccccc34)[C@@](C(=O)OC)(c3cc4c(cc3OC)N(C)[C@H]3[C@@](O)(C(N)=O)[C@H](O)[C@]5(CC)C=CCN6CC[C@]43[C@@H]65)C2)C1` [VINDESINE] was tested, and the ILS at 2 mg/kg/day (Mus musculus [12]) was 31%, the Survivors (Mus musculus [13]) was 0 and the Survivors (Mus musculus [14]) was 0. It also gave a Survivors (Mus musculus [15]) of 0.
